# High-throughput results as filed in PubChem BioAssay.
# This is one part of a sample in which hits are shown more often than they occur.
# T cell HTS = T cell immune modulators affecting CD8 T cell-vesicle binding. response (vesicle binding), % at 7 µM. 330,000 compounds, 0.068% hits. 2C CD8+ T cell-vesicle binding, flow cytometry; hits give low values. AID 2052;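 active = response, share of CD8 T cells binding vesicles, and their 90th percentile fluorescence all below set limits, cut at about 80% in these data, passing the limit was not always enough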;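 note: values below 100% mean blocked vesicle binding to the CD8+ T cells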
#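 Incubation: binding step 1.5 h, 37 °C, antibody labelling 20 min, ice; system: murine 2C transgenic CD8+ T lymphocytes; technique: cytometric PE anti-B7-1 and Alexa647 anti-CD8 signals after 1% paraformaldehyde fixation; also added: QL9-charged Drosophila Ld/ICAM-1/B7-1 vesicles; control set: naked versus QL9-loaded vesicles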
# ALR inh = blocks human ALR sulfhydryl oxidase activity | 290,000 compounds, 3.8% hits | inhibition, % (no concentration beside the values) | purified ALR, DTT oxidation, H2O2 HRP-luminol luminescence | P55789;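 active = mean replicate inhibition above about 79%, with every replicate also reaching it, limit read from the data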
# Target sequence (P55789 whole entry, looked up): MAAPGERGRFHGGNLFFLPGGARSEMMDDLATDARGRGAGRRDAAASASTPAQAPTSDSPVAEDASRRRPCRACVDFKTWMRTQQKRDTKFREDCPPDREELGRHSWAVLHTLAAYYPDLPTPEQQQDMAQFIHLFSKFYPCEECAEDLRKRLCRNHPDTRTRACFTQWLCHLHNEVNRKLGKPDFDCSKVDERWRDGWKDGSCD
# N-glyco inh = blocks N-linked glycosylation in D54 reporter cells; D54 ERlucT glycosylation luciferase reporter, 24 h; percent of 100 nM tunicamycin response; reporter increase, % at 12.5 µM; 360,000 compounds, 0.23% hits;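 active = mean luciferase reporter signal, scaled so untreated is 0 and the glycosylation-blocking control 100, at or above a set limit in every replicate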;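 note: luciferase carries N-glycosylation sites so blocking glycosylation raises the light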
# A number is an active result; . = inactive; / = not tested or not shown.
SMILES,T cell HTS,ALR inh,N-glyco inh
Cc1cccc(C)c1NCc1n[nH]c(=S)n1-c1ccccc1,.,.,.
Cn1c(SCC(=O)Nc2ccc3[nH]c(=O)[nH]c3c2)nnc1-c1ccccc1,.,.,.
O=C(NCC(=O)N1CCCCCCC1)c1ccco1,.,/,.
CCOc1cc(/C=C2/NC(=O)N(CC(=O)Nc3cccc(C)c3)C2=O)ccc1O,.,.,.
C[C@H](CO)N1C[C@H](C)[C@H](CN(C)C(=O)Cc2ccccc2)OCc2cnnn2CCCC1=O,/,/,.
CC(C)C1C(=O)N(Cc2cn(CC3CCCCC3)nn2)CCS(=O)(=O)N1Cc1ccc(-c2ccccc2)cc1 (configuration not stated),/,/,.
Cc1ccc(OCC(O)CN2CCN(c3ccccc3)CC2)cc1 (configuration not stated),.,.,.
CCN(CC)c1ccc(C2C3CCCCC3(O)CCN2CC(=O)N2CCCCC2)cc1 (configuration not stated),.,98.7,.
O=C(C1=C(O)/C(=C/c2ccc(O)cc2)CCC1)C(F)(F)F,.,98.9,.
COc1ccc(CNC(=O)COC(=O)c2ccc(Br)o2)cc1,.,.,.
O=C(NCc1n[nH]c(=S)n1-c1ccccc1)c1ccc(S(=O)(=O)N2CCOCC2)cc1,.,91,.
Cc1ccc(C2C3=C(CC(C)(C)CC3=O)Nc3onc(C)c32)cc1 (configuration not stated),.,/,.
COc1ccc(NC2CCCN(C(=O)CCc3ccncc3)C2)cc1OC (configuration not stated),.,95,.
COc1ccc(C2=NOC(Cn3nc(-c4ccccc4C)cc3C(=O)O)C2)cc1 (configuration not stated),.,.,.
Cc1ccc(C)c(NC(=O)NNS(=O)(=O)c2ccc(C)c(C)c2)c1,.,85,.
CCC(=O)Nc1c2c(nn1-c1ccc(C)cc1)CS(=O)(=O)C2,.,.,.
CCC(C)N(C(=O)COC(=O)c1nc2nc(C)cc(C)n2n1)C1CCS(=O)(=O)C1 (configuration not stated),.,.,.
Cc1ccc(NC(=O)/C(Cl)=C/c2ccccc2)cc1C,.,.,.
CC(C)(CO)N=Cc1c(O)[nH]c2ccccc12,.,100,.
CCn1cc(C(=O)NC(=S)Nc2cccc(O)c2)cn1,.,.,.
NC(=O)CCN(C(=O)c1cccc(S(=O)(=O)N2CCc3ccccc32)c1)c1ccccc1,.,.,.
Cc1cccc(N2CCN(C(=O)c3cn(C)c(=O)c4c3c3ccccc3n4C)CC2)c1C,.,88,.
Fc1ccc(-c2csc(-c3ccncc3)n2)cc1,.,.,.
COCCn1c(-c2ccccc2)nc(=S)c2c1CC(C)(C)OC2,.,.,.
Cc1cc(C)cc(N(CC(=O)N2CCN(Cc3ccccc3)CC2)S(=O)(=O)c2c(C)noc2C)c1,.,96,.
SMILES,T cell HTS,ALR inh,N-glyco inh
CCSc1nnc(NC(=O)c2ccc(F)c(S(=O)(=O)N3CCOCC3)c2)s1,.,.,.
O=C(NCC(=O)N1CCN(c2ccccc2O)CC1)c1ccco1,.,90.0,.
O=C(Cc1ccc(F)cc1)N[C@@H]1c2ccccc2CC[C@H]1OCc1ccccc1,/,/,.
Cc1oc(-c2ccccc2F)nc1CS(=O)(=O)CC(=O)NCCCN1CCN(C)CC1,.,.,.
O=C(NC(=C(Cl)Cl)S(=O)(=O)c1ccc(Cl)cc1)c1ccccc1,.,.,59
CC(=O)c1ccc(NC(=O)CSc2ccc(-c3sc(C)nc3C)nn2)cc1,.,99,.
O=C(NCC(c1ccco1)N1CCc2ccccc21)c1c(F)cccc1F (configuration not stated),.,.,.
OCCn1c(-c2ccc3c(c2)OCO3)csc1=Nc1ccccc1,.,/,.
Cc1ccc(N(CC(=O)Nc2cccc(Cl)c2C)S(C)(=O)=O)cc1,.,.,.
C[C@H]1CN([C@@H](C)CO)C(=O)c2cc(NC(=O)C3CCCCC3)ccc2O[C@H]1CN(C)CC1CCCCC1,.,.,.
CCCC1OC(c2ccco2)OCC1CC (configuration not stated),/,/,.
COc1ccc(N2CCN(CC(=O)Nc3cc(C)cc(C)c3)CC2)cc1,.,/,.
Cc1ccc(CNC(=O)CCNC(=O)N2CCn3c2nc2ccccc23)cc1,.,94,.
C=CCOc1ccc(CNC(C)(C)CO)cc1OCC,.,.,.
O=C(Cc1ccc(N2CCNC2=O)cc1)N1CCCC(Nc2cccc(F)c2)C1 (configuration not stated),.,99.0,.
COc1ccccc1CNC(=O)COC(=O)COc1ccccc1Cc1ccccc1,.,/,.
